Screening data: PubChem, Broad Institute
In the library only some 2.1% were active in any assay of this set; here they are far more common.
ERp5 block = inhibitors of human ERp5; Q15084; AID 651711; ERp5 insulin aggregation, absorbance 650 nm, 90 min; 350,000 compounds, 0.05% hits; inhibition, % at 9.99 µM;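 active means mean replicate inhibition above about 25%, with every replicate also reaching it, limit read from the data, passing the limit was not always enough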
ARNT TACC3 PPI = ARNT/TACC3 interaction disruption. AlphaScreen His-ARNT PAS-B/GST-TACC3 binding, luminescence; TACC3 fragment carries E629A point mutation. 390,000 compounds, 0.66% hits. Q9Y6A5. AID 623870. inhibition, % at 9.99 µM;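 active means mean inhibition of replicates at least 50% and at least half of replicates each reaching 50%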
MLL AF4-AF9 inh = blocks AF4 peptide binding to human AF9 | P42568 | AlphaScreen, biotin-AF4 peptide binding to FLAG-AF9 | inhibition, % at 10 µM | 350,000 compounds, 0.47% hits | AID 651704;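 active means every replicate reaching a set inhibition limit, whatever the replicate mean, cut at about 25% in these data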
PDI inh = PDI (human) enzyme inhibition. P07237. PDI insulin aggregation turbidity, A650, 90 min. inhibition, % at 10 µM. 350,000 compounds, 0.052% hits;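 active means mean inhibition across replicates of 30% or more, whatever share of single replicates reach that level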
FGF22 binding = FGF22 (human) thermal shift binding; recombinant FGF22 thermal shift, SYPRO orange fluorescence; percent of sucrose octasulfate shift, DMSO zero; activity (Tm shift, normalised), % at 9.99 µM; 340,000 compounds, 1.5% hits; AID 651658;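 active means mean Tm shift, scaled 0 neutral to 100 positive control, at about 1.3% or above, every replicate too, limit read from the data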
Target sequence (Q9HCT0 whole entry, looked up): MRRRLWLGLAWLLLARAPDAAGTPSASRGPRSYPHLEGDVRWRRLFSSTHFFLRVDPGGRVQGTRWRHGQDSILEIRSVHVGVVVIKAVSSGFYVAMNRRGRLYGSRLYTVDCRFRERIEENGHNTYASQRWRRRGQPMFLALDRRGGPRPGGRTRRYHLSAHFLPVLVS
FN deposition inh = fibronectin deposition inhibition. AH1F fibroblasts, Alexa488-fibronectin deposition fluorescence, overnight. inhibition, % at 12.6 µM. 350,000 compounds, 0.086% hits. AID 743247;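 active means mean inhibition across replicates of 30% or more, regardless of how many single replicates reach that level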
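Assay system: AH1F fibroblasts assembling fluorescent fibronectin matrix; Amount: 10000 AH1F cells per well; Buffer or medium: DMEM, 2% serum; Probe or stimulus: Alexa488-fibronectin, 24 nM final in well; Doses: single compound dose, delivered by pin transfer; Incubation: 1 h adhesion, overnight exposure; Measured by: fluorescence 485/525 nm; Read-out: fibronectin deposition inhibition.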
Numbers stand for hits; n = inactive; x = no result shown.

SMILES	ERp5 block	ARNT TACC3 PPI	MLL AF4-AF9 inh	PDI inh	FGF22 binding	FN deposition inh
COCC(=O)N(C)C[C@H]1Oc2cc(-c3ccc(C#N)cc3)ccc2S(=O)(=O)N([C@H](C)CO)C[C@@H]1C	x	x	x	x	x	n
O=c1nc2cccc3c2=c(/c1=C(\O)c1ccccc1)c1ccccc1c3=O	n	n	n	n	44	n
CCN(CC)C(=O)CSc1nc2c(c(-c3cccnc3)c1C#N)CCCC2	n	n	n	n	43	n
C=C1C(=O)C23CCC4C(C)(C(=O)OC)CCCC4(C)C2CCC1(O)C3 (centres undefined)	n	n	n	n	n	36.9
COc1ccc(N2C(=O)CC(NNc3ncc(Cl)cc3Cl)C2=O)cc1 (centres undefined)	n	68.1	n	n	n	n
Cc1ccc(N(C(C)C(=O)NCc2ccncc2)S(C)(=O)=O)cc1C (centres undefined)	n	n	n	n	43	n
C=CCSc1ncc(C(=O)OCC)c(N)n1	n	n	n	n	43.2	n
CC1(C)CC(=O)C=C(c2ccccc2-c2ccc3cc[nH]c3c2)C1=O	n	x	n	n	43	n
C[C@H]1CN([C@@H](C)CO)C(=O)c2cccc(NS(=O)(=O)c3ccccc3)c2O[C@@H]1CN(C)CC1CCCCC1	n	n	n	x	n	x
O=C(/C(=C/O)N=Nc1cccc(C(F)(F)F)c1)c1ccccc1	n	n	n	n	43	x
COC1=C(N)C(=O)c2nc(C)ccc2C1=O	n	29.6	n	n	n	n
Cc1cc(C)c(S(=O)(=O)/N=C2/C=C(Sc3ncn[nH]3)C(=O)c3ccccc32)cc1C	x	n	x	n	x	38.6
CC1(C)CC(NCCN2CCN(C3=CC(=C(C#N)C#N)CC(C)(C)C3)CC2)=CC(=C(C#N)C#N)C1	n	n	n	n	44.7	n
CC1N=C(SCC(=O)c2ccc(F)cc2)N2C(C)N=C(SCC(=O)c3ccc(F)cc3)N12 (centres undefined)	n	x	n	n	43	n
O=C(NC1CCCC1)C(c1cccnc1)N(CCc1ccccc1)C(=O)c1ccco1 (centres undefined)	n	n	n	n	n	n
C[C@H]1CN([C@@H](C)CO)C(=O)CCCn2cc(nn2)CO[C@H]1CN(C)S(=O)(=O)c1ccc(C#N)cc1	n	n	n	x	n	n
COc1cccc(N=C(N)N=C(N)N)c1	n	n	n	n	n	n
Nc1ccc(Cc2ccc([N+](=O)[O-])cc2)cc1	n	n	n	n	43	n
N#C[C@@H]1[C@@H](c2ccccc2-c2ccccc2F)[C@@H](CO)N1C(=O)C1CCC1	n	x	n	x	n	n
O=C(N[C@H]1CC[C@H](CCNC(=O)C2CCC2)O[C@H]1CO)c1ccncc1	n	n	n	x	n	n
COc1cc(/C=C/C(=O)OCC(=O)Nc2cccc(F)c2)ccc1O	n	n	n	n	45	n
O=C(C[C@H]1C[C@@H]2c3cc(NC(=O)c4ccc5c(c4)OCO5)ccc3O[C@@H]2[C@@H](CO)O1)NCc1ccc(Cl)cc1	n	n	n	x	n	n
CC1CCN(c2ccccc2NC(=S)NC(=O)C(C)(C)C)CC1	n	n	n	n	43	n
COCCNC(=O)c1cccc2c(-c3ccnn3C)coc12	n	x	n	n	n	x
O=C(CN(C(=O)c1csnn1)c1cccc(F)c1)NCc1ccc2c(c1)OCO2	n	n	n	n	42.9	n
SMILES	ERp5 block	ARNT TACC3 PPI	MLL AF4-AF9 inh	PDI inh	FGF22 binding	FN deposition inh
CO[C@H]1CC[C@H]2CCN(C)C(=O)[C@H](C)[C@H](OC)CN(C)C(=O)c3cccc(C#N)c3OC[C@@H]1O2	n	n	n	x	n	n
CC1CCN(c2ccccc2NC(=S)NC(=O)c2cccs2)CC1	x	n	x	n	x	x
N#C/C(=C(/O)CSc1ncn[nH]1)c1nc2ccccc2[nH]1	n	n	n	n	44	n
CN1c2ccc(C#Cc3cccnc3)cc2[C@@H]2[C@@H](CCN2C(=O)C2CCCCC2)[C@H]1CO	n	n	n	x	n	n
Nc1nonc1-n1nnc(C(=O)N/N=C/c2ccc(OCc3ccccc3)cc2)c1CNc1ccccc1	x	n	n	n	n	n
Cc1c(N/N=C(\C#N)C(=O)c2ccccc2)c(=O)n(-c2ccccc2)n1C	n	67	n	n	n	n
CN(C)C(=O)[C@H]1[C@H](CO)[C@H]2Cn3c(cccc3=O)[C@H]2N1CC1CCCCC1	n	x	n	x	x	x
